Data set [1] deals with Transient receptor potential cation channel subfamily V member 1 (Rattus norvegicus) (UniProt O35433). As to the kind of experiment: Inhibition of TRPV1 in Wistar rat neonatal dorsal root ganglia assessed as reduction in capsaicin-induced neuronal excitability by microelectrode array analysis.
For data set [2], the target named is T1, Transient receptor potential cation channel subfamily V member 1 (Homo sapiens, UniProt Q8NER1). As to the kind of experiment: Antagonist activity at TRPV1 (unknown origin) expressed in human SH-SY5Y cells assessed as inhibition of capsaicin-induced calcium increase after 25 mins by Fluo-4 NW dye-based fluorescence assay. The class given is cell-based.
Data set [3] in a line: Drug metabolism in human liver cytosol assessed as glucuronide metabolite formation at 50 uM in presence of UDPGA after 60 mins by LC-ESI-MS analysis. The class given is ADME, subcellular. Conditions: 1 h.
Data set [4] has as its target T1, Transient receptor potential cation channel subfamily V member 1. Put plainly: Antagonist activity at TRPV1 (unknown origin) expressed in human SH-SY5Y cells assessed as inhibition of capsaicin-induced calcium influx at 1 uM after 25 mins by Fluo-4 NW dye-based fluorescence assay relative to capsaicin. The class given is cell-based.
In data set [5] the target is Transient receptor potential cation channel subfamily V member 1 (Rattus norvegicus) (UniProt O35433). As to the kind of experiment: Modulatory activity against TRPV1 in Wistar rat neonatal dorsal root ganglia assessed as inhibition of capsaicin-evoked action potential at 10 uM by microelectrode array analysis relative to control. In short, it runs like this: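 Capsaicin-evoked action potential firing recorded with test agent at 10 µM. Response expressed as the P2/P1 mean spike frequency ratio.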

In data set [6] the test system is Mus musculus. As to the kind of experiment: Analgesic activity in CFA-induced thermal hyperalgesia C57BL/6 mouse model assessed as reduction in latency time required to elicit paw withdrawal in response to radiant heat applied to the plantar surface of a hind paw at 10 to 100 ug administered as intraplantar injection treated at 24 hrs post CFA injection measured at 60 mins post dose. The class given is functional, organism-based.

In data set [7] the test system is Mus musculus. As to the kind of experiment: Antipruritic activity in C57BL/6 mouse non-histaminergic pruritus model assessed as reduction in chloroquine-induced licking behavior at 100 ug administered as intraplantar injection pretreated for 30 mins followed by chloroquine addition measured 10 to 20 mins post chloroquine instillation. The class given is functional, organism-based.

A short description of data set [8]: Drug metabolism in human liver microsomes assessed as glucuronide metabolite formation at 50 uM in presence of UDPGA after 60 mins by LC-ESI-MS analysis. Format: ADME, microsome. Particulars: 1 h.
The target of data set [9] is T2, Liver carboxylesterase 1 (CE1) (Homo sapiens, UniProt P23141).
T2 sequence (P23141 whole entry): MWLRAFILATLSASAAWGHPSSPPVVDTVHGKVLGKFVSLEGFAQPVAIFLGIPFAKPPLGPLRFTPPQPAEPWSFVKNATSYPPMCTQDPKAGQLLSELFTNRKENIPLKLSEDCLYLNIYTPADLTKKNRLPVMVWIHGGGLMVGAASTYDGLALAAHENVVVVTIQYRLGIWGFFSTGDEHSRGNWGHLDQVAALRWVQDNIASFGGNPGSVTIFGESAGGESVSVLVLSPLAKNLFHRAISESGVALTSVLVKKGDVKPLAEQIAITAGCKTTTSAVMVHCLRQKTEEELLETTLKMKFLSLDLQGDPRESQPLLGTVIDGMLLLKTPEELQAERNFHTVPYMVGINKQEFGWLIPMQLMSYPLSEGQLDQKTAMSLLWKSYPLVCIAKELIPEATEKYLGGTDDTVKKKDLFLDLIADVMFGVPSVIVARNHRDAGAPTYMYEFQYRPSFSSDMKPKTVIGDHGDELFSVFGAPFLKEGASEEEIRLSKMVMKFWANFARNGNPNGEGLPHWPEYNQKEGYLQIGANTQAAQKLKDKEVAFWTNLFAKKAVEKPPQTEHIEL
As to the kind of experiment: Drug metabolism assessed as recombinant human CE1-mediated compound hydrolysis by measuring compound half life at 50 uM up to 30 mins by LC-UV analysis. Format: ADME. A digest of the protocol: (§1)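 Recombinant human carboxylesterase isoforms 1 and 2 were each incubated with the test ester. Hydrolysis was followed by HPLC-UV, tracking the disappearance of the substrate over incubation time relative to the initial amount. Chromatograms were also checked for peaks of the expected hydrolysis metabolites.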

For data set [10], the system named is Mus musculus. Put plainly: Toxicity in C57BL/6 mouse assessed as change in body temperature at 10 mg/kg, iv after 120 mins. Particulars: in vivo, 2 h. Format: organism-based.
The next data set concerns the target T3, Cocaine esterase (CE2) (Homo sapiens, UniProt O00748).
T3 sequence (O00748 whole entry): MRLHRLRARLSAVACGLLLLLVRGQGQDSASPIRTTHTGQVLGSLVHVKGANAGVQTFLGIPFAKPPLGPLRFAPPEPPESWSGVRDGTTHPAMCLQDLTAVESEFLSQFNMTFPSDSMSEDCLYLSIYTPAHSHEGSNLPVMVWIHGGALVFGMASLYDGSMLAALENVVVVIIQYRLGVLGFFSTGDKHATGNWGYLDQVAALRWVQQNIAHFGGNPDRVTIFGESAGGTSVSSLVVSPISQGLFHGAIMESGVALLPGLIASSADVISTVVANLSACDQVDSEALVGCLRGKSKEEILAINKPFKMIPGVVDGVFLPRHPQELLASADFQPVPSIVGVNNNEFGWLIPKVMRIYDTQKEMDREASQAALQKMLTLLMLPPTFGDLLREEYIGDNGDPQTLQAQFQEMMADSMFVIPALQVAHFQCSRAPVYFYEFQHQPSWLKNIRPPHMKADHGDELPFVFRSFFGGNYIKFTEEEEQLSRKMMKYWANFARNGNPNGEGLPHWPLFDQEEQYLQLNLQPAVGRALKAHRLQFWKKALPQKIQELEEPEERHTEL
As to the kind of experiment: Drug metabolism assessed as recombinant human CE2-mediated compound hydrolysis by measuring compound half life at 50 uM up to 30 mins by LC-UV analysis. Format: ADME. A digest of the protocol: as §1

Another data set deals with T4, Cocaine esterase (Homo sapiens, UniProt O00748).
T4 sequence (O00748 whole entry): T3 sequence (O00748 whole entry)
Put plainly: Drug metabolism assessed as recombinant human CE2-mediated compound hydrolysis by measuring rate constant at 50 uM up to 30 mins by LC-UV analysis. Format: ADME. Conditions: 0.5 h. A digest of the protocol: as §1

Calls of active or inactive are those of the source. The calls are words filed in the database; no cut-off is given here.

Transient receptor potential cation channel subfamily V member 1 (Rattus norvegicus), sequence (O35433 whole entry): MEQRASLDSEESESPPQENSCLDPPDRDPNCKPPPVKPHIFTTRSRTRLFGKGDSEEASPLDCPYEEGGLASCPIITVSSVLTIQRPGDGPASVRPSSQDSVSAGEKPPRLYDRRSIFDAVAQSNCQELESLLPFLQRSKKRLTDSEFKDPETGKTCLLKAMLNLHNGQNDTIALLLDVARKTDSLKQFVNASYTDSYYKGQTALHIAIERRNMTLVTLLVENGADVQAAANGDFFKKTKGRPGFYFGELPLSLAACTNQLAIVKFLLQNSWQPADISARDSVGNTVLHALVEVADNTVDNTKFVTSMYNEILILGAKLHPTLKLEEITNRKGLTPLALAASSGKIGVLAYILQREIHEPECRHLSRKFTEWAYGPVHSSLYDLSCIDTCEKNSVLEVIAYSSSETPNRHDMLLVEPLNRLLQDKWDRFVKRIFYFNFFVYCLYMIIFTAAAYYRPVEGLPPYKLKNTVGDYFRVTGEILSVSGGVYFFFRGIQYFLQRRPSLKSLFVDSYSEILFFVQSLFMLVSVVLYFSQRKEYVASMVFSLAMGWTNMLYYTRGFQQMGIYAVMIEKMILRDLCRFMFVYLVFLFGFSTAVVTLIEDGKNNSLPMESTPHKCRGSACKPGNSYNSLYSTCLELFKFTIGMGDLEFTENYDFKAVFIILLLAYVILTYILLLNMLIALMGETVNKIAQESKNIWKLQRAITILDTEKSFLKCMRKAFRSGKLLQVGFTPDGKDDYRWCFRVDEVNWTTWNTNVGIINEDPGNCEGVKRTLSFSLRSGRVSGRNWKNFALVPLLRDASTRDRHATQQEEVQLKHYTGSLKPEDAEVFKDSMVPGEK
T1 sequence (Q8NER1 whole entry): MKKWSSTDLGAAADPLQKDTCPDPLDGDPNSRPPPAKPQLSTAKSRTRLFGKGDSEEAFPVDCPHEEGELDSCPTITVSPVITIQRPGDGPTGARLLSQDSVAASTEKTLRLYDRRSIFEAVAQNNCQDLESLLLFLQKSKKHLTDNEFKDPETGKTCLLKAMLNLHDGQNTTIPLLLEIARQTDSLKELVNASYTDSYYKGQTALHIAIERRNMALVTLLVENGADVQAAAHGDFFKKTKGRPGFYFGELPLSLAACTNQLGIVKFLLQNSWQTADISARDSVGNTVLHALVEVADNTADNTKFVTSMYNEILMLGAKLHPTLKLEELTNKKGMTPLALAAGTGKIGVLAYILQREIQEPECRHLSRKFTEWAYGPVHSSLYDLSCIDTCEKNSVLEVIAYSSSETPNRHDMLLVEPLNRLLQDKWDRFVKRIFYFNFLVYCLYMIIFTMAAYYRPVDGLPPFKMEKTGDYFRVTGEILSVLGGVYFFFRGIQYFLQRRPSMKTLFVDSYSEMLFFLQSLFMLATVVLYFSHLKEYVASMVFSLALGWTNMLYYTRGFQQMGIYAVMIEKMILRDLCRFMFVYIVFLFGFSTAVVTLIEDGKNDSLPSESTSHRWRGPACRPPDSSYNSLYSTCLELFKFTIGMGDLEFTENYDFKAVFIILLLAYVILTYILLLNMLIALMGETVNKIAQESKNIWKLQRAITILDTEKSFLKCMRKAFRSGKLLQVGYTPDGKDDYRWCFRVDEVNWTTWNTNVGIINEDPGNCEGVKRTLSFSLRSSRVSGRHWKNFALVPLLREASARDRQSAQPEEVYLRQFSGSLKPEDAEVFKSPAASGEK

Regarding `CCCCCCCCCCCC(=O)OCC(=O)NCc1cc(OC)c(O)cc1I`, the inhibition result in data set [1] was “Dose-dependent effect”; in [4] it was 59.8%; in data set [5], 43%. Moreover, in [2], the IC50 is 930 nM. In addition, the Drug metabolism result in data set [3] and in data set [8] was “Metabolite_Notdetected” in each case. Moreover, the result in the data set with Mus musculus [6] and in the data set with Mus musculus [7] was Active. Further, the half-life at 50 µM in [9] amounted to 27.2 min; at Cocaine esterase (CE2), 12.5 min. Besides, in the data set on Mus musculus [10], the Activity result is on record as “Non-Toxic”. Moreover, the K on Cocaine esterase was 0.0555 min⁻¹.

Source of the values: ChEMBL document CHEMBL4219255, “Targeting Transient Receptor Potential Vanilloid 1 (TRPV1) Channel Softly: The Discovery of Passerini Adducts as a Topical Treatment for Inflammatory Skin Disorders” (J Med Chem, 2018).
